According to ChEMBL document CHEMBL1156767, “Indol-3-ylcycloalkyl ketones: effects of N1 substituted indole side chain variations on CB(2) cannabinoid receptor activity” (J Med Chem, 2010):
pEC50, pKi: −log10 of the molar value.

target: T1, Cannabinoid receptor 2 (Homo sapiens, UniProt P34972); experiment: Agonist activity at human recombinant CB2 receptor expressed in HEK293 cells coexpressing Galphaq/o5 assessed as calcium mobilization by FLIPR assay; format: functional, cell-based; settings: not given
T1 sequence (P34972 whole entry): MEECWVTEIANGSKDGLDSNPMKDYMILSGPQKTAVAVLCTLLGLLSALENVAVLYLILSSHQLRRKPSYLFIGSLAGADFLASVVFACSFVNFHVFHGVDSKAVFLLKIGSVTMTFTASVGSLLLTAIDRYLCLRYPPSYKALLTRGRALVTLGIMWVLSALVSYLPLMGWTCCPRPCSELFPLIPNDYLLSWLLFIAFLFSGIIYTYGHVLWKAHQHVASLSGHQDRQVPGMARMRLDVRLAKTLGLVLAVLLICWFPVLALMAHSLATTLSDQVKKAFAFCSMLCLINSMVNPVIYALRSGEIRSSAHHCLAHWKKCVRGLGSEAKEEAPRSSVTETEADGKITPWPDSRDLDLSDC
Outline: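 HEK cells stably coexpressing human CB2 and chimeric Gαq/o5 were seeded at 75 000 cells/well the day before and loaded with no-wash calcium dye. Mean ± SEM, ≥3 experiments in duplicate.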

Structure (SMILES) | pEC50
CC1(C)C(C(=O)c2cn(CCCCO)c3ccccc23)C1(C)C | 8.10
CC1(C)C(C(=O)c2cn(CCN3CCOC3=O)c3ccccc23)C1(C)C | 8.70
CC1(C)C(C(=O)c2cn(CC3OCCO3)c3ccccc23)C1(C)C | 8.15
CC1(C)C(C(=O)c2cn(C[C@@H]3CCCO3)c3ccccc23)C1(C)C | 7.85
COCCn1cc(C(=O)C2C(C)(C)C2(C)C)c2ccccc21 | 7.85
CC1(C)C(C(=O)c2cn(CCN3CCOCC3)c3ccccc23)C1(C)C | 7.80
CC(=O)CCCCn1cc(C(=O)C2C(C)(C)C2(C)C)c2ccccc21 | 8.22
CC1(C)C(C(=O)c2cn(CC3CCOC3)c3ccccc23)C1(C)C (centres undefined) | 8.22
CC1(C)C(C(=O)c2cn(Cc3ccccc3)c3ccccc23)C1(C)C | 7.03
CC1(C(=O)c2cn(CC3CCOCC3)c3ccccc23)CC(F)(F)C1(F)F (centres undefined) | 6.71
CC1(C)C(C(=O)c2cn(CCc3ccccn3)c3ccccc23)C1(C)C | 6.27
CC1(C)C(C(=O)c2cn(CCN3CCCCC3)c3ccccc23)C1(C)C | 7.25
CC1(C)C(C(=O)c2cn(CCN3CCCCCC3)c3ccccc23)C1(C)C | 5.99

target: T2, Cannabinoid receptor 1 (Homo sapiens, UniProt P21554); experiment: Agonist activity at human recombinant CB1 receptor expressed in CHO cells assessed as inhibition of forskolin-induced cAMP production; format: functional, cell-based; settings: not given
T2 sequence (P21554 whole entry): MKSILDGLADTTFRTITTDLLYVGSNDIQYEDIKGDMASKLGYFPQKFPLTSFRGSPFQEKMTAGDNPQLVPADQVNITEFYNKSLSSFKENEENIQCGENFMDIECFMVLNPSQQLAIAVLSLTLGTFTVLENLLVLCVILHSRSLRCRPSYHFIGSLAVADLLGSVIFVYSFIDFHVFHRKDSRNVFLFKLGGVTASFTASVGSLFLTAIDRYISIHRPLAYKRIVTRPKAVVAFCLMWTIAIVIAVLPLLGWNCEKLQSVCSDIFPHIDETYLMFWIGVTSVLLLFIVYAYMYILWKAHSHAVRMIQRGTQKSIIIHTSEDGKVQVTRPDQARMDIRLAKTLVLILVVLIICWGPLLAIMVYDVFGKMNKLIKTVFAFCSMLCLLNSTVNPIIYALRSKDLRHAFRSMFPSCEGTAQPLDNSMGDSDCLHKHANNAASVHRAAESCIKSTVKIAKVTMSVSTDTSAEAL

Structure (SMILES) | pEC50
CC1(C)C(C(=O)c2cn(CCCCO)c3ccccc23)C1(C)C | 5.73
CC1(C)C(C(=O)c2cn(CCN3CCOC3=O)c3ccccc23)C1(C)C | 5.44

target: T3, Cannabinoid receptor 2 (Rattus norvegicus, UniProt Q9QZN9); experiment: Agonist activity at rat CB2 receptor assessed as inhibition of forskolin-induced cAMP production by cell based assay; format: functional; settings: not given
T3 sequence (Q9QZN9 whole entry): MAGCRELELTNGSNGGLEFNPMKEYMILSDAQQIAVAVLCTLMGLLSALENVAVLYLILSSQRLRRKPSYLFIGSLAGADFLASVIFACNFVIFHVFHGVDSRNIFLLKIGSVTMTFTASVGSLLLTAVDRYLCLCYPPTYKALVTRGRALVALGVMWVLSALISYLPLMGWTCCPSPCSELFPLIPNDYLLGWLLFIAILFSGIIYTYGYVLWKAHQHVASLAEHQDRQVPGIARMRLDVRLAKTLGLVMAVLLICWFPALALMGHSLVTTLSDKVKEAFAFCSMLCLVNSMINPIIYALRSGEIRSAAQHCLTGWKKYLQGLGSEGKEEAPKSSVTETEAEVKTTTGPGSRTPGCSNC

Structure (SMILES) | pEC50
CC1(C)C(C(=O)c2cn(CC3CCOCC3)c3ccccc23)C1(C)C | 9.77
CC1(C)C(C(=O)c2cn(CCCCO)c3ccccc23)C1(C)C | 8.36
CC1(C)C(C(=O)c2cn(CCN3CCOC3=O)c3ccccc23)C1(C)C | 10.15
CC1(C)C(C(=O)c2cn(CCN3CCOCC3)c3ccccc23)C1(C)C | 8.80

target: Cannabinoid receptor 1 (Rattus norvegicus, UniProt P20272); experiment: Agonist activity at rat CB1 receptor assessed as inhibition of forskolin-induced cAMP production by cell based assay; format: functional; settings: not given
Sequence (P20272 whole entry): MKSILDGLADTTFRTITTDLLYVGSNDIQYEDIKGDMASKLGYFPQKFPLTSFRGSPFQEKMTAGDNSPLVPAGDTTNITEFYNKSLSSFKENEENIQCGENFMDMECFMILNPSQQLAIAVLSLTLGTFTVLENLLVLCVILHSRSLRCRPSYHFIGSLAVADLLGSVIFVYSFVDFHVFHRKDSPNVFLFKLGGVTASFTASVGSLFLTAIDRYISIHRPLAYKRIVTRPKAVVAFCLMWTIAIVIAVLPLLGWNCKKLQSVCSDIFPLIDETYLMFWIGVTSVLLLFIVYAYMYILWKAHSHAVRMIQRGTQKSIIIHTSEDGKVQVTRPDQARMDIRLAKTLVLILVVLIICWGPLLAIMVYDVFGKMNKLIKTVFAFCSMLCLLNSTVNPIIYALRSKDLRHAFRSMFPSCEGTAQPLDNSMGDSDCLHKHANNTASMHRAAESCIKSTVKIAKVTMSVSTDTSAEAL

Structure (SMILES) | pEC50
CC1(C)C(C(=O)c2cn(CCCCO)c3ccccc23)C1(C)C | 5.68
CC1(C)C(C(=O)c2cn(CCN3CCOCC3)c3ccccc23)C1(C)C | 6.61

target: T2, Cannabinoid receptor 1; experiment: Displacement of [3H]CP-55940 from human recombinant CB1 receptor expressed in CHO cells; format: cell-based; settings: read-out: Ki

Structure (SMILES) | pKi
CC1(C)C(C(=O)c2cn(CCCCO)c3ccccc23)C1(C)C | < 5.25
CC1(C)C(C(=O)c2cn(CCN3CCOC3=O)c3ccccc23)C1(C)C | 6.46
CC1(C)C(C(=O)c2cn(CC3OCCO3)c3ccccc23)C1(C)C | 6.55
CC1(C)C(C(=O)c2cn(C[C@@H]3CCCO3)c3ccccc23)C1(C)C | 6.66
COCCn1cc(C(=O)C2C(C)(C)C2(C)C)c2ccccc21 | 6.15
CC(=O)CCCCn1cc(C(=O)C2C(C)(C)C2(C)C)c2ccccc21 | 6.42
CC1(C)C(C(=O)c2cn(CC3CCOC3)c3ccccc23)C1(C)C (centres undefined) | 6.20
CC1(C)C(C(=O)c2cn(Cc3ccccc3)c3ccccc23)C1(C)C | 6.68
CC1(C(=O)c2cn(CC3CCOCC3)c3ccccc23)CC(F)(F)C1(F)F (centres undefined) | 5.84
CC1(C)C(C(=O)c2cn(CCc3ccccn3)c3ccccc23)C1(C)C | 5.72
CC1(C)C(C(=O)c2cn(CCN3CCCCC3)c3ccccc23)C1(C)C | 6.25
CC1(C)C(C(=O)c2cn(CCN3CCCCCC3)c3ccccc23)C1(C)C | 6.10

same assay, conditions: read-out: pKi (converted)

Structure (SMILES) | Ki [nM]
CC1(C)C(C(=O)c2cn(CCCCO)c3ccccc23)C1(C)C | > 5620

target: T1, Cannabinoid receptor 2; experiment: Displacement of [3H]CP-55940 from human recombinant CB2 receptor expressed in HEK293 cells; format: cell-based; settings: read-out: Ki

Structure (SMILES) | pKi
CC1(C)C(C(=O)c2cn(CCCCO)c3ccccc23)C1(C)C | 8.66
CC1(C)C(C(=O)c2cn(CCN3CCOC3=O)c3ccccc23)C1(C)C | 9.74
CC1(C)C(C(=O)c2cn(CC3OCCO3)c3ccccc23)C1(C)C | 9.00
CC1(C)C(C(=O)c2cn(C[C@@H]3CCCO3)c3ccccc23)C1(C)C | 8.48
COCCn1cc(C(=O)C2C(C)(C)C2(C)C)c2ccccc21 | 8.51
CC1(C)C(C(=O)c2cn(CCN3CCOCC3)c3ccccc23)C1(C)C | 8.34
CC(=O)CCCCn1cc(C(=O)C2C(C)(C)C2(C)C)c2ccccc21 | 9.00
CC1(C)C(C(=O)c2cn(CC3CCOC3)c3ccccc23)C1(C)C (centres undefined) | 9.85
CC1(C)C(C(=O)c2cn(Cc3ccccc3)c3ccccc23)C1(C)C | 8.09
CC1(C(=O)c2cn(CC3CCOCC3)c3ccccc23)CC(F)(F)C1(F)F (centres undefined) | 7.33
CC1(C)C(C(=O)c2cn(CCc3ccccn3)c3ccccc23)C1(C)C | 7.17
CC1(C)C(C(=O)c2cn(CCN3CCCCC3)c3ccccc23)C1(C)C | 8.64
CC1(C)C(C(=O)c2cn(CCN3CCCCCC3)c3ccccc23)C1(C)C | 7.59

same assay, conditions: read-out: pKi (converted)

Structure (SMILES) | Ki [nM]
CC1(C)C(C(=O)c2cn(CC3CCOC3)c3ccccc23)C1(C)C (centres undefined) | 0.49

target: T1, Cannabinoid receptor 2; experiment: Agonist activity at human recombinant CB2 receptor expressed in HEK293 cells coexpressing Galphaq/o5 assessed as calcium mobilization by FLIPR assay relative to CP-55940; format: functional, cell-based; settings: not given
Outline: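 HEK cells stably coexpressing human CB2 and chimeric Gαq/o5 were seeded at 75 000 cells/well the day before and loaded with no-wash calcium dye. […] Mean ± SEM, ≥3 experiments in duplicate.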

Structure (SMILES) | Activity [%]
CC1(C)C(C(=O)c2cn(CCCCO)c3ccccc23)C1(C)C | 105
CC1(C)C(C(=O)c2cn(CCN3CCOC3=O)c3ccccc23)C1(C)C | 81
CC1(C)C(C(=O)c2cn(CC3OCCO3)c3ccccc23)C1(C)C | 133
CC1(C)C(C(=O)c2cn(C[C@@H]3CCCO3)c3ccccc23)C1(C)C | 117
COCCn1cc(C(=O)C2C(C)(C)C2(C)C)c2ccccc21 | 117
CC(=O)CCCCn1cc(C(=O)C2C(C)(C)C2(C)C)c2ccccc21 | 89
CC1(C)C(C(=O)c2cn(CC3CCOC3)c3ccccc23)C1(C)C (centres undefined) | 102
CC1(C)C(C(=O)c2cn(Cc3ccccc3)c3ccccc23)C1(C)C | 59
CC1(C(=O)c2cn(CC3CCOCC3)c3ccccc23)CC(F)(F)C1(F)F (centres undefined) | 46
CC1(C)C(C(=O)c2cn(CCc3ccccn3)c3ccccc23)C1(C)C | 59
CC1(C)C(C(=O)c2cn(CCN3CCCCC3)c3ccccc23)C1(C)C | 93
CC1(C)C(C(=O)c2cn(CCN3CCCCCC3)c3ccccc23)C1(C)C | 49

target: T1, Cannabinoid receptor 2; experiment: Agonist activity at human recombinant CB2 receptor expressed in HEK293 cells assessed as inhibition of forskolin-induced cAMP production relative to CP-55940; format: functional, cell-based; design: scale not given: the % may be the effect or the level left; settings: not given
Outline: (§1)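 Cyclase assay on cell suspensions (HitHunter cAMP kit): varying test ligand concentrations or CP-55,940 positive control incubated 20 min at 37 °C with a fixed forskolin concentration (lower for rat CB2 than for human CB2 and rat CB1) in D-PBS with 0.01% BSA. Lysis buffer was then added and luminescence read. Response is given as percent of the CP-55,940 response.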

Structure (SMILES) | Activity [%]
CC1(C)C(C(=O)c2cn(CC3CCOCC3)c3ccccc23)C1(C)C | 103
CC1(C)C(C(=O)c2cn(CCCCO)c3ccccc23)C1(C)C | 100
CC1(C)C(C(=O)c2cn(CCN3CCOC3=O)c3ccccc23)C1(C)C | 114
CC1(C)C(C(=O)c2cn(CCN3CCOCC3)c3ccccc23)C1(C)C | 78

target: T1, Cannabinoid receptor 2; experiment: Agonist activity at human recombinant CB2 receptor expressed in HEK293 cells assessed as inhibition of forskolin-induced cAMP production; format: functional, cell-based; settings: not given

Structure (SMILES) | pEC50
CC1(C)C(C(=O)c2cn(CC3CCOCC3)c3ccccc23)C1(C)C | 8.57
CC1(C)C(C(=O)c2cn(CCCCO)c3ccccc23)C1(C)C | 8.68
CC1(C)C(C(=O)c2cn(CCN3CCOC3=O)c3ccccc23)C1(C)C | 9.01
CC1(C)C(C(=O)c2cn(CCN3CCOCC3)c3ccccc23)C1(C)C | 9.28

species: Homo sapiens; experiment: Selectivity ratio of Ki for human recombinant CB1 receptor to Ki for human recombinant CB2 receptor; settings: not given
Outline: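 Membranes were from HEK cells stably expressing human CB2 and CHO cells stably expressing human CB1. Competition was run against 0.5 nM [3H]CP-55,940 in 50 mM Tris-HCl pH 7.4, 2.5 mM EDTA, 5 mM MgCl2, 0.05% fatty-acid-free BSA, for 90 min at 30 °C, then filtered. Nonspecific binding was set with 10 μM unlabeled CP-55,940. Ki came from one-site fits. Mean ± SEM, ≥3 experiments in duplicate.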

Structure (SMILES) | Ratio Ki
CC1(C)C(C(=O)c2cn(CCCCO)c3ccccc23)C1(C)C | > 2500
CC1(C)C(C(=O)c2cn(CCN3CCOC3=O)c3ccccc23)C1(C)C | 1940
CC1(C)C(C(=O)c2cn(CC3OCCO3)c3ccccc23)C1(C)C | 280
CC1(C)C(C(=O)c2cn(C[C@@H]3CCCO3)c3ccccc23)C1(C)C | 67
COCCn1cc(C(=O)C2C(C)(C)C2(C)C)c2ccccc21 | 229
CC(=O)CCCCn1cc(C(=O)C2C(C)(C)C2(C)C)c2ccccc21 | 384
CC1(C)C(C(=O)c2cn(CC3CCOC3)c3ccccc23)C1(C)C (centres undefined) | 4500
CC1(C)C(C(=O)c2cn(Cc3ccccc3)c3ccccc23)C1(C)C | 26
CC1(C(=O)c2cn(CC3CCOCC3)c3ccccc23)CC(F)(F)C1(F)F (centres undefined) | 31
CC1(C)C(C(=O)c2cn(CCc3ccccn3)c3ccccc23)C1(C)C | 28
CC1(C)C(C(=O)c2cn(CCN3CCCCC3)c3ccccc23)C1(C)C | 242
CC1(C)C(C(=O)c2cn(CCN3CCCCCC3)c3ccccc23)C1(C)C | 30

target: Cannabinoid receptor 1 (Rattus norvegicus) (UniProt P20272); experiment: Agonist activity at rat CB1 receptor assessed as inhibition of forskolin-induced cAMP production by cell based assay relative to CP-55940; format: functional; design: scale not given: the % may be the effect or the level left; settings: not given; outline: as §1
Sequence (P20272 whole entry): as above

Structure (SMILES) | Activity [%]
CC1(C)C(C(=O)c2cn(CC3CCOCC3)c3ccccc23)C1(C)C | 91
CC1(C)C(C(=O)c2cn(CCCCO)c3ccccc23)C1(C)C | 113
Cc1c(C(=O)c2cccc3ccccc23)c2cccc3c2n1[C@H](CN1CCOCC1)CO3 | 108
CC1(C)C(C(=O)c2cn(CCN3CCOCC3)c3ccccc23)C1(C)C | 97

target: T4, Cannabinoid receptor 2 (Rattus norvegicus) (UniProt Q9QZN9); experiment: Agonist activity at rat CB2 receptor assessed as inhibition of forskolin-induced cAMP production by cell based assay relative to CP-55940; format: functional; design: concentration or dose not given beside the values; settings: not given; outline: as §1
T4 sequence (whole entry): T3 sequence (Q9QZN9 whole entry)

Structure (SMILES) | Activity [%]
CC1(C)C(C(=O)c2cn(CC3CCOCC3)c3ccccc23)C1(C)C | 93
CC1(C)C(C(=O)c2cn(CCCCO)c3ccccc23)C1(C)C | 104
Cc1c(C(=O)c2cccc3ccccc23)c2cccc3c2n1[C@H](CN1CCOCC1)CO3 | 46
CC1(C)C(C(=O)c2cn(CCN3CCOC3=O)c3ccccc23)C1(C)C | 99
CC1(C)C(C(=O)c2cn(CCN3CCOCC3)c3ccccc23)C1(C)C | 70
